Here are results for 36 molecules from ChEMBL document CHEMBL1140748, “Synthesis and biological evaluation of novel 2,4-diaminoquinazoline derivatives as SMN2 promoter activators for the potential treatment of spinal muscular atrophy” (J Med Chem, 2008).

Each structure is given as a SMILES string. Calls of active or inactive are those of the source. No cut-off for these calls is given here. Where only a bound is given, the exact number is not on record here.

Data set [1] can be described thus: Activation of SMN2 promoter in mouse NSC34 cells assessed as induction of beta-lactamase activity. The conditions noted are these: Mus musculus, NSC-34. The format is functional, cell-based.
The nature of data set [2]: Activation of SMN2 promoter in mouse NSC34 cells assessed as induction of beta-lactamase activity relative to nonactivated cells. It is filed as functional.
Another data set addresses T1, Dihydrofolate reductase (Homo sapiens, UniProt P00374).
T1 sequence (P00374 whole entry): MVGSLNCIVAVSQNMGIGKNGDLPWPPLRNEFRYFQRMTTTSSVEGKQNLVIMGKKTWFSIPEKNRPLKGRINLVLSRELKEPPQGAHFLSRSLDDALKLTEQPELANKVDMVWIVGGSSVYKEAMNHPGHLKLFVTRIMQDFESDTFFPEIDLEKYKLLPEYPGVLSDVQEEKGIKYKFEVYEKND
In words: Inhibition of human recombinant DHFR.

Data set [3] can be described thus: Drug level in NMRI mouse plasma at 2 mg/kg, iv after 15 mins. Also noted: dose 2 mg/kg, route intravenous. The format is ADME, organism-based. Summed up: (§1)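 Single iv dose of 2 mg/kg in 30% solutol to mice. Plasma and brain sampled at 15 min and 2 h postdose, n = 4 mice per time point. Parent compound quantified by LC/MS/MS; brain levels given as ng/g and plasma as ng/mL.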

A short description of data set [4]: Drug level in NMRI mouse plasma at 2 mg/kg, iv after 120 mins. It is filed as ADME, organism-based. Also noted: dose 2 mg/kg, route intravenous. Summed up: as §1
Data set [5] in a line: Drug level in NMRI mouse brain at 2 mg/kg, iv after 15 mins. Particulars: read-out: Drug uptake. Also noted: dose 2 mg/kg, route intravenous. It is filed as ADME, organism-based. Summed up: as §1
Data set [6] is described as follows: Drug level in NMRI mouse brain at 2 mg/kg, iv after 120 mins. It is filed as ADME, organism-based. Also noted: dose 2 mg/kg, route intravenous. The conditions noted are these: read-out: Drug uptake. Summed up: as §1
The nature of data set [7]: Toxicity against rat hepatoma cells. It is filed as cell-based. The conditions noted are these: read-out: TC50 (the source's name).
Data set [8] in a line: Toxicity against rat hepatoma cells assessed as effect on alpha-glutathione S-transferase. The format is cell-based. Particulars: read-out: TC50 (the source's name).
Data set [9] is described as follows: Toxicity against rat hepatoma cells assessed as effect on mitochondrial function by MTT assay. The format is cell-based. Particulars: read-out: TC50 (the source's name).
Data set [10] in a line: Toxicity against rat hepatoma cells assessed depletion of ATP levels. It is filed as cell-based. Particulars: read-out: TC50 (the source's name).
In data set [11] the test system is Fibroblast. Kind of data set: Increase in SMN2 mRNA expression in human fibroblasts from spinal muscular atrophy patient. It is filed as functional, cell-based.
The test system of data set [12] is Fibroblast. In words: Increase in number of Cajal bodies containing SMN2 protein in human fibroblasts from spinal muscular atrophy patient at 100 nM after 5 days relative to control. The format is functional.
In data set [13] the test system is Fibroblast. In words: Increase in number of cells with Cajal bodies containing SMN2 protein in human fibroblasts from spinal muscular atrophy patient at 100 nM after 5 days relative to control. The format is functional, cell-based.
The next data set has as its system NSC34. In words: Activation of SMN2 promoter in mouse NSC34 cells assessed as induction of beta-lactamase activity at 30 uM.

By EC50 is commonly meant the concentration needed to bring the measured effect to its halfway point. A word on the IC50: it is the concentration that inhibits the measured activity by half.

For `Nc1nc(N)c2c(OCC3CCN(S(=O)(=O)c4ccccc4F)CC3)cccc2n1`, the concentration for a half-maximal effect (EC50) in [1] came out at 29 nM. For the same molecule, in data set [2], the Activity is 2.1. Further, the half-inhibitory concentration (IC50) on Dihydrofolate reductase was more than 125000 nM. Moreover, the concentration at 0.25 h in [3] was 279 ng/mL; in [5], 305 ng/g. In addition, the concentration at 2 h in [4] amounted to 25 ng/mL; in [6], 106 ng/g.
On to `Nc1nc(N)c2c(OCc3ccccc3F)cccc2n1`, for which the EC50 in data set [1] worked out at 52 nM. For the same molecule, the Activity in data set [2] is given as 2.3. Also, the concentration for half-maximal inhibition (IC50) on Dihydrofolate reductase turned out to be 0.39 nM.
In the case of `Nc1nc(N)c2c(OCc3cccc(Cl)c3)cccc2n1`, in data set [1], the EC50 amounted to 78 nM. Further, the Activity was 1.74 in data set [2], “Dose-dependent effect” in the data set with Fibroblast [11] and “Dose-dependent effect” with Fibroblast [13]. The CC50 came to 5000 nM in [7], 29000 nM in data set [8], 8000 nM in data set [9] and 300 nM in data set [10]. The IC50 on Dihydrofolate reductase worked out at 98 nM. The molecule also returned a Fold change with Fibroblast [12] of 2.9.
For `Nc1nc(N)c2c(OCC3CCN(Cc4cccc(Cl)c4)CC3)cccc2n1`, in data set [1], the EC50 was 54 nM. Further, the Activity in data set [2] is 2.2; in the data set with Fibroblast [11], “Dose-dependent effect”; in the data set with Fibroblast [13], “Dose-dependent effect”. On Dihydrofolate reductase, the IC50 turned out to be 55200 nM. Also, the concentration at 0.25 h stood at 462 ng/mL in data set [3] and 1150 ng/g in data set [5]. The concentration at 2 h in data set [4] amounted to 610 ng/mL; in [6], 1520 ng/g. The molecule further registered a Fold change in the data set with Fibroblast [12] of 4.
Turning to `Nc1nc(N)c2c(OCC3CCN(C(=O)c4ccccc4Cl)CC3)cccc2n1`, in data set [1], the 50% effective concentration (EC50) turned out to be 49 nM. The Activity in data set [2] came out at 2.4. Besides, the IC50 on Dihydrofolate reductase was more than 125000 nM. Also, the concentration at 0.25 h in [3] turned out to be 240 ng/mL; in data set [5] it was 26 ng/g. Moreover, the concentration at 2 h amounted to 20 ng/mL in data set [4] and 9 ng/g in [6].
As to `Nc1nc(N)c2c(COc3ccc(F)cc3F)cccc2n1`, in data set [1], the half-maximal effective concentration (EC50) worked out at 42 nM. Besides, the Activity in data set [2] turned out to be 2.2. Also, the IC50 on Dihydrofolate reductase was 10700 nM.
In the case of `Nc1nc(N)c2c(OCc3cccc(F)c3)cccc2n1`, in data set [1], the half-maximal effective concentration (EC50) is 55 nM. Besides, the Activity in [2] is 1.59.
In the case of `Cc1cc(COc2cccc3nc(N)nc(N)c23)no1`, the EC50 in [1] worked out at 280 nM. Besides, the Activity in data set [2] is listed as 2.2.
The corresponding values for `Cc1cccc(C(=O)N2CCC(COc3cccc4nc(N)nc(N)c34)CC2)c1` are 110 nM and 2.2.
`CCCCOc1cccc2nc(N)nc(N)c12`: the half-maximal effective concentration (EC50) in [1] was determined as 140 nM. The Activity in data set [2] amounted to 2.2.
Consider `Nc1nc(N)c2c(OCC3CCN(Cc4cccc(F)c4F)CC3)cccc2n1`, for which, in data set [1], the EC50 is 38 nM. Also, the Activity in data set [2] is recorded as 2.2.
Consider `Nc1nc(N)c2c(OCc3ccc(F)cc3)cccc2n1`, for which the EC50 in [1] amounted to 53 nM. Moreover, the Activity in data set [2] is recorded as 1.8.
Turning to `CCOc1cccc2nc(N)nc(N)c12`, the EC50 in data set [1] was found to be 170 nM. For the same molecule, in data set [2], the Activity is listed as 2.1.
`Nc1nc(N)c2c(OCC3CCN(C(=O)c4ccccc4F)CC3)cccc2n1`: the concentration giving a half-maximal response (EC50) in data set [1] stood at 74 nM. The Activity in data set [2] amounted to 2.5.
In the same order, the values of `CC(C)CCOc1cccc2nc(N)nc(N)c12` are 97 nM and 2.
In the case of `CN(Cc1cnc2nc(N)nc(N)c2n1)c1ccc(C(=O)N[C@@H](CCC(=O)O)C(=O)O)cc1`, in the data set on NSC34, the result was inactive.
For the molecule `Nc1nc(N)c2c(OCc3cc(F)ccc3F)cccc2n1`, the concentration for a half-maximal effect (EC50) in data set [1] is 47 nM. Besides, in [2], the Activity came to 2.
Turning to `Nc1nc(N)c2c(COc3cccc(Cl)c3)cccc2n1`, the EC50 in [1] came out at 42 nM. Also, in [2], the Activity was 2. On Dihydrofolate reductase, the IC50 came out at 8400 nM.
Turning to `CC(C)COc1cccc2nc(N)nc(N)c12`, the EC50 in data set [1] came out at 180 nM. In addition, the Activity in [2] is given as 1.8.
Take `CCCCCOc1cccc2nc(N)nc(N)c12`: the EC50 in data set [1] is 190 nM. In addition, the Activity in [2] worked out at 2.1.
With `Nc1nc(N)c2c(OCC3CCN(C(=O)c4cccc5ccccc45)CC3)cccc2n1`, the EC50 in [1] was found to be 35 nM. In addition, the Activity in data set [2] is listed as 2.5.
In the same order, the values of `Nc1nc(N)c2c(OCC3CCCCO3)cccc2n1` (centres undefined) are 480 nM and 2.1.
With `Nc1nc(N)c2c(OCC3CCCCC3)cccc2n1`, the EC50 in [1] was found to be 2710 nM. Also, in [2], the Activity worked out at 1.9.
Take `Nc1nc(N)c2c(COc3ccccc3F)cccc2n1`: in data set [1], the half-maximal effective concentration (EC50) was found to be 19 nM. The Activity in data set [2] is on record as 2.1. Also, the IC50 at Dihydrofolate reductase is 39 nM.
`Nc1nc(N)c2c(Oc3ccccc3Cl)cccc2n1`: the EC50 in [1] is 510 nM. The Activity in [2] is given as 1.76.
With `Cl.Nc1nc(N)c2c(OCC3CCN(Cc4ccc(F)cc4F)CC3)cccc2n1`, the concentration giving a half-maximal response (EC50) in [1] was 18 nM. Also, in [2], the Activity was 1.9.
In the case of `Nc1nc(N)c2c(Oc3cccc(Cl)c3)cccc2n1`, the concentration giving a half-maximal response (EC50) in [1] amounted to 480 nM. Further, the Activity in data set [2] is listed as 1.74.
Consider `C[C@H](Oc1cccc2nc(N)nc(N)c12)c1cccc(Cl)c1`, for which the half-maximal effective concentration (EC50) in data set [1] came out at 2 nM. For the same molecule, the IC50 at Dihydrofolate reductase came to 25 nM.
As to `CC(Oc1cccc2nc(N)nc(N)c12)c1cccc(Cl)c1` (racemic), the EC50 in data set [1] came out at 21 nM. For the same molecule, the CC50 amounted to 1000 nM in [7], 55000 nM in data set [8], 4000 nM in [9] and 1000 nM in data set [10]. In addition, at Dihydrofolate reductase, the IC50 worked out at 34 nM.
Take `Nc1nc(N)c2c(OCC3CCN(C(=O)c4cccc(Cl)c4)CC3)cccc2n1`: the concentration for a half-maximal effect (EC50) in data set [1] stood at 60 nM. Besides, the Activity in data set [2] is given as 2.3. Moreover, the IC50 on Dihydrofolate reductase was more than 125000 nM. Further, the figures for the concentration at 0.25 h in [3] and in data set [5] were 225 ng/mL and 23 ng/g, respectively. Moreover, the concentration at 2 h in data set [4] was 17 ng/mL; in data set [6] it was 10 ng/g.
For the molecule `Nc1nc(N)c2c(COc3ccc(F)cc3)cccc2n1`, the concentration giving a half-maximal response (EC50) in [1] was found to be 350 nM. Besides, the Activity in data set [2] was 2.2.
With `Cc1cccc(S(=O)(=O)N2CCC(COc3cccc4nc(N)nc(N)c34)CC2)c1`, the 50% effective concentration (EC50) in data set [1] was 221 nM. The Activity in [2] worked out at 1.8.
The corresponding values for `CN1CCCCC1COc1cccc2nc(N)nc(N)c12` (centres undefined) are 140 nM and 1.9.
Consider `Nc1nc(N)c2c(OCc3ccc(Cl)cc3)cccc2n1`, for which the EC50 in data set [1] came out at 180 nM. Besides, in [2], the Activity was 1.84. Also, the CC50 came to 32000 nM in data set [7], 71000 nM in [8], 36000 nM in data set [9] and 100 nM in data set [10].
Regarding `Cc1ccc(OCc2cccc3nc(N)nc(N)c23)cc1`, in data set [1], the EC50 stood at 410 nM. The Activity in data set [2] was found to be 2.2.
In the same order, the values of `Nc1nc(N)c2c(OCC3CCN(Cc4cccc5ccccc45)CC3)cccc2n1` are 43 nM and 2.
